# Hits are enriched below; roughly 1.5% of the tested compounds scored in any of these assays.
# TNF death inh: blocks TNF-alpha induced death of Jurkat FADD-/- cells; Jurkat FADD-/- TNF necroptosis rescue, ATP luminescence, 24 h; 0 = TNF only, 100 = no-TNF cells; activation (protection from cell death), % at 10 µM; 0.068% of 220,000 active; AID 463075;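 active = activation, meaning protection from cell death, of at least 50% relative to plate controls; inactive = activation below 50%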;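 note: necroptosis triggered by 40 ng/mL TNF-alpha added together with compound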
# S1P4 antagonist: human S1P4 receptor antagonism | O95977 | S1P4-expressing cells, antagonist mode, reporter read-out | inhibition, % at 4.98 µM | 0.26% of 220,000 active | AID 1510; in the data active = inhibition above about 29%;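 note: 0% = wells stimulated with agonist and 100% = vehicle wells without agonist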
# Dynein cargo inh: dynein cargo transport inhibition. 3617.4 mouse cells, GR-EGFP nuclear translocation imaging; test concentration mostly 20 µM; stimulated with dexamethasone, 1 µM; active compounds read low. z-score, hits read low. 0.47% of 220,000 active;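 active = plate z-score of nuclear minus cytoplasmic receptor signal below a set negative limit, without overly bright fluorescence or cell loss, cut at about -3.5 in these data, passing the limit was not always enough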;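 note: z-score of nuclear minus cytoplasmic ring GR-EGFP intensity difference per well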
#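 Buffer or medium – tet-free medium with charcoal-stripped serum · Signal – automated 10x imaging of fixed Hoechst-stained cells · Also added – dexamethasone agonist, 1.0 µM final, for 30 min · Incubation – induction 48 h, compound 1 h, agonist 30 min · Read-out – GR-EGFP nuclear translocation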
# L929 necroptosis: blocks zVAD induced death of L929 cells; L929 zVAD necroptosis rescue, ATP luminescence, 24 h; with zVAD 60 µM; viability rescue, % at 10 µM; 0.38% of 220,000 active;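 active = activation, scaled between plate controls, above about 75%, limit read from the data; inactive = activation under that limit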;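 note: 0% = zVAD with DMSO and 100% = DMSO alone without zVAD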
# Tb hexokinase: T. brucei hexokinase 1 inhibition. recombinant TbHK1, G6PDH-coupled NADH A340. inhibition, % at 10 µM. 0.11% of 220,000 active;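 active = inhibition of 50% or more in the single-dose primary screen; inactive = inhibition below 50%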
# S1P4 agonist: human S1P4 receptor agonism; O95977; activation, % at 4.98 µM; 0.35% of 220,000 active; AID 1509; S1P4-expressing cell line, agonist reporter assay; in the data active = activation above about 11%;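 note: 0% = DMSO vehicle and 100% = reference agonist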
# S1P4 ag conf: confirmation of human S1P4 receptor agonists. 7% of 740 active. shares compounds with S1P4 agonist. S1P4 agonist cell-based reporter assay. activation, % at 4.98 µM; in the data active = activation above about 12%;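 note: 0% = vehicle and 100% = full reference agonist response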
# S1P1 ag: activates human S1P1, counter-screen for S1P4 agonists | shares compounds with S1P4 agonist | S1P1 agonist cell-based assay, activation | activation, % at 4.98 µM | 4% of 740 active | AID 1563; in the data active = activation above about 21%;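 note: 0% = vehicle wells and 100% = reference agonist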
# Target sequence (P21453 whole entry, looked up): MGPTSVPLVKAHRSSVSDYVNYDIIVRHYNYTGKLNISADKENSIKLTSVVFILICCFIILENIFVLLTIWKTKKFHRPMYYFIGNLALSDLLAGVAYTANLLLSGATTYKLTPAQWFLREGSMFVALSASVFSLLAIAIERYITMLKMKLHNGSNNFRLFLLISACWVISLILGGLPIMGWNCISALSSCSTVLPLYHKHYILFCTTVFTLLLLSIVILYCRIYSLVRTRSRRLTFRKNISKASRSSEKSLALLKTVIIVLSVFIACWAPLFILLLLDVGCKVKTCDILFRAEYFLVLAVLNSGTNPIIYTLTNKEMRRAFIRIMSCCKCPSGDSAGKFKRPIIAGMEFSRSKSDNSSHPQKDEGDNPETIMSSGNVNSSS
# Active calls of the source: *; · = no result shown.
SMILES,TNF death inh,S1P4 antagonist,Dynein cargo inh,L929 necroptosis,Tb hexokinase,S1P4 agonist,S1P4 ag conf,S1P1 ag
CCCN(Cc1nnc(-c2ccccc2Cl)o1)C(=O)c1cc([N+](=O)[O-])cc([N+](=O)[O-])c1,-6,-10,-0.24,0,2,19*,-2,-6
Fc1ccc(NC(=S)Nc2ccccc2N2CCOCC2)cc1Cl,0,-7,0.093,0,15,3,·,·
COCCNC(=O)c1ccccc1NC(=O)Cc1ccccc1[N+](=O)[O-],1,-1,1.6,0,-11,235*,-3,-7
C=CCNC(=S)Nc1sc2c(c1C(=O)OCC)CCN(C(=O)OCC)C2,-1,10,1.2,-1,-8,-1,·,·
COc1ccc(CC2(CO)CCN(Cc3cnn(C)c3C)CC2)cc1,2,8,-0.33,0,1,17*,-1,-8
C/C(=N\NC(=O)c1ccncc1)c1cc2ccccc2oc1=O,1,-5,-0.064,0,-14,0,·,·
CC(C)N(c1nnc(N)s1)C(C)C,-1,-2,2.1,0,5,0,·,·
Cc1ccc(N2C(=O)C(F)(F)C2c2ccccc2)cc1 (configuration not stated),0,-6,0.67,0,5,0,·,·
CCOc1ccc(C(=O)NCC(c2cccs2)N(C)C)cc1 (configuration not stated),2,9,-0.82,·,1,15*,-3,0
CC(C)c1cc(C(=O)OCC(=O)NC(=O)NCc2ccco2)c(O)c(C(C)C)c1,-1,-4,-0.52,-1,8,44*,36*,1
COc1ccc(-c2nnn(CC(=O)N(CCO)C(C(=O)NC3CCCC3)c3ccncc3)n2)cc1 (configuration not stated),1,-23,-0.13,3,-3,76*,-2,-4
O=C(c1cc([N+](=O)[O-])cc([N+](=O)[O-])c1)N(Cc1nnc(-c2ccccc2Cl)o1)C1CC1,-10,-7,1.3,-1,4,0,·,·
Cc1cc(C(=O)NNC(=S)NCc2ccco2)nn1C,0,-20,1.2,1,8,2,·,·
O=C(Cc1ccccc1[N+](=O)[O-])N1CCN(c2ccc(F)cc2)CC1,1,-7,0.03,0,0,74*,-2,-8
COc1ccc(C2CC(c3ccccc3)=NN2C(=O)COC(=O)c2cccnc2)cc1 (configuration not stated),3,-13,1.2,-1,10,-2,·,·
CC(=O)N(CCCN(C)C)Cc1ccccn1,0,4,0.04,-1,-8,20*,-2,-7
Cn1cccc1/C=C1\SC(=S)N(NC(=O)c2ccccc2O)C1=O,2,10,0.49,0,7,2,·,·
COc1ccc2nc(NC3=NC(C(=O)Nc4ccc(C)cc4)CC(=O)N3)nc(C)c2c1 (configuration not stated),0,-15,2.2,0,3,38*,-1,-2
COC(=O)c1sccc1NC(=O)C1CCCCC1C(=O)O (configuration not stated),-1,-4,-0.88,0,-2,1,·,·
COc1c(Cl)cnn(-c2ccc(C)cc2)c1=O,-13,5,0.95,0,2,-3,·,·
Cc1cc(C(=O)CN2C(=O)NC(C)(CC(C)C)C2=O)c(C)n1-c1ccc2c(c1)OCO2 (configuration not stated),3,-9,0.44,0,-5,13*,-2,-1
COc1cc(OC)cc(C(=O)N[C@H](C(=O)Nc2nc(-c3ccc(OC)c(OC)c3)cs2)C(C)C)c1,-2,-7,-0.11,0,-26,-1,·,·
COc1cccc(CC(NC(C)=O)C(=O)NC2CCN(S(=O)(=O)c3ccc(NC(C)=O)cc3)CC2)c1 (configuration not stated),1,0,-0.88,4,1,-1,·,·
OCCOCCNc1ncnc2c1cnn2-c1ccc(Cl)cc1,0,10,1.2,0,-3,68*,0,8
Clc1ccc(OCCn2cnc(Cl)c2Cl)cc1,4,2,0.039,1,-9,-2,·,·
SMILES,TNF death inh,S1P4 antagonist,Dynein cargo inh,L929 necroptosis,Tb hexokinase,S1P4 agonist,S1P4 ag conf,S1P1 ag
Cc1ccc(-n2c(SCC(=O)N3CC(=O)Nc4ccccc43)nc3ccccc3c2=O)cc1,-3,2,-0.31,0,-6,27*,-2,-8
Cc1nc(Cl)c2c(n1)NC1=C(O2)C(=O)CCC1,0,-3,0.07,0,-8,14*,-2,4
O=S(=O)(c1ccc(-c2cn3ccccc3n2)cc1)N1CCOCC1,9,-6,-0.61,0,-26,68*,-2,3
CCOc1ccccc1N1CC(C(=O)Nc2c(C)n(C)n(-c3ccccc3)c2=O)CC1=O (configuration not stated),1,-4,-0.21,3,-3,1,·,·
Cc1ccc(C(=O)/C=C2/NC(=O)CS2)cc1,-2,-1,0.91,0,-51,20*,-2,-3
COc1ccccc1OCC(=O)NCc1nc(-c2ccccc2)no1,0,-9,-0.37,2,-1,76*,-1,1
O=C1C=C(c2ccccc2)C(=O)N1Nc1ccccc1,-11,28,-1.2,0,-8,-3,·,·
CC(C)c1ccc(C(O)P(=O)(OC2CCCCC2)OC2CCCCC2)cc1 (configuration not stated),-1,-2,-0.5,1,-12,1,·,·
COc1ccc(N(C(=O)c2ccco2)C(C(=O)NC2CCCCC2)c2cccs2)cc1OC (configuration not stated),-1,-10,0.38,0,11,1,·,·
Cc1ccccc1/C=N\NC(=O)c1ccc(Cn2cccn2)o1,1,-16,0.28,-1,-17,47*,-2,-3
O=[N+]([O-])c1ccc(Sc2nnnn2-c2ccccc2)c(Cl)c1,-10,5,-0.33,-1,-1,2,·,·
O=C(N/N=C/c1ccc([N+](=O)[O-])cc1)c1[nH]ncc1Br,0,-14,-1.4,1,-5,0,·,·
Cc1ccc(Cn2ccc(NC(=O)c3nn(C)cc3[N+](=O)[O-])n2)cc1,-1,-2,-1.4,0,-4,0,·,·
CCC(C)NC(=O)CN(c1ccc(Cl)c(Cl)c1)S(C)(=O)=O (configuration not stated),-1,-11,-0.4,0,2,1,·,·
COc1ccc([N+](=O)[O-])cc1NC(=O)Cc1ccc(Cl)cc1,-4,-6,0.77,1,38,15*,-1,-8
Cc1nc(SCC(=O)NC2CCCC2)[nH]c(=O)c1Cc1ccccc1,0,-4,0.021,0,2,51*,-2,-6
N=c1oc2cc(O)ccc2cc1C(=O)Nc1nc2ccccc2s1,0,-76,-0.96,1,-15,92*,80*,129*

# Screens: PubChem, several laboratories
